The source made the active and inactive calls.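 The calls were made as follows: active = compounds lowering the cell energy light signal whose fitted half-effect dose is at most twice the top tested dose; inconclusive = flat curve with a 30 to 70% drop, or poor fit; inactive = the rest.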
Test system: not listed separately
Assay: cytotoxicity in ldlA[mSR-BI] CHO cells, dose response, cytotoxicity control for SR-BI HDL uptake inhibitor project, cell-based, CellTiter-Glo luminescence, 24 h, dry powder, set 2 (AID 588829)
Settings: ldlA[mSR-BI] CHO cells viability, CellTiter-Glo ATP luminescence, 24 h; at 30 µM (top of the series)
In short: (§1)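 Test system: ldlA cells expressing mouse scavenger receptor SR-BI. Dosing: compound series of 8 concentrations, delivered by pin transfer. Detection: CellTiter-Glo luminescence reporting cellular ATP. Medium: Ham's F12, 10% FCS. Schedule: 24 h at 37 °C exposure, 10 min detection incubation. Evaluation: cell viability, IC50 from fitted dose-response curve.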

| Compound | activity change, negative = toxicity |
| --- | --- |
| C[C@@H]1CN([C@@H](C)CO)C(=O)Cc2cc(NC(=O)Nc3ccc(C(F)(F)F)cc3)ccc2O[C@@H]1CN(C)S(=O)(=O)c1ccc(Cl)cc1 | -71.3% (inactive) |

Same assay, conditions: ldlA[mSR-BI] CHO cells viability, CellTiter-Glo ATP luminescence, 24 h; at 35 µM (top of the series)

| Compound | activity change, negative = toxicity |
| --- | --- |
| COc1cc(OC)cc(C(=O)Nc2nc(-c3ccc4c(c3)CCN4C(=O)CN(C)C)cs2)c1 | 8.9% (inactive) |
| CC(C)(Sc1cc(C(C)(C)C)c(O)c(C(C)(C)C)c1)Sc1cc(C(C)(C)C)c(O)c(C(C)(C)C)c1 | 14.8% (inactive) |
| COCC(=O)N1CCc2cc(-c3csc(NC(=O)c4cc(OC)cc(OC)c4)n3)ccc21 | 10.9% (inactive) |
| CCC(=O)N1CC(C)(C)c2cc(-c3csc(NC(=O)c4cc(OC)cc(OC)c4)n3)ccc21 | 1.55% (inactive) |
| CCNC(=O)N1CCc2cc(-c3csc(NC(=O)c4cc(OC)cc(OC)c4)n3)ccc21 | 9.7% (inactive) |
| Cc1ccc2oc(-c3cccc(NC(=O)c4cc(-n5cnnc5)ccc4Cl)c3)nc2c1 | -6.36% (inactive) |
| COc1ccc(-c2cc(CC(=O)N(C3CCCCC3)C(C)C(=O)NC3CCCC3)no2)cc1OC (stereo unspecified) | 13.9% (inactive) |
| COc1c(NC(=O)C(=O)c2ccc(OCCN3CCOCC3)c3ccccc23)cc(C(C)(C)C)cc1NS(C)(=O)=O | -4.11% (inactive) |
| COc1cc(OC)cc(C(=O)Nc2nc(-c3ccc4c(c3)CCN4C(=O)OC(C)(C)C)cs2)c1 | 12.9% (inactive) |
| CC1CCC/C=C/C2CC(O)CC2C(O)/C=C\C(=O)O1 (stereo unspecified) | -13.3% (inactive) |
| C[C@H](C(=O)NC1CCCC1)N(C(=O)Cn1nnc(-c2ccc3c(c2)OCO3)n1)C1CCCCC1 | 11.2% (inactive) |
| C[C@@H]1CN([C@H](C)CO)C(=O)c2cc(NC(=O)Cc3cn(C)c4ccccc34)ccc2O[C@H]1CN(C)S(=O)(=O)c1ccc(Cl)cc1 | 3.86% (inactive) |
| CCC(=O)N1CCc2cc(-c3csc(NC(=O)c4cccc(OC)c4)n3)ccc21 | 2.38% (inactive) |
| CC(=O)N1CCc2cc(-c3nc(NC(=O)c4cccc(OC(F)(F)F)c4)sc3C)ccc21 | -14.1% (inactive) |

Test system: ldlA[mSR-BI] CHO cells viability, CellTiter-Glo ATP luminescence, 24 h
Assay: as above
Settings: not given
In short: as §1

| Compound | IC50 [µM] |
| --- | --- |
| CCCCCCC1CCC/C1=N\NC(N)=S (stereo unspecified) | 9.05 |
